Assay results reported in ChEMBL document CHEMBL4000230, “Design, synthesis and biological evaluation of regioisomers of 666-15 as inhibitors of CREB-mediated gene transcription” (Bioorg Med Chem Lett, 2017).

Tests used:
MDA-MB-231 = test: Cytotoxicity against human MDA-MB-231 cells assessed as growth inhibition after 72 hrs by MTT assay; assay type: functional; conditions: MDA-MB-231, 72 h
How it was run: (§1)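 Growth inhibition read by MTT after 72 h incubation of the indicated cells with drug; GI50 taken from this assay.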

[1] = Inhibition of forskolin-stimulated CREB (unknown origin)-mediated gene transcription in HEK293T cells preincubated for 30 mins followed by forskolin-stimulation measured after 6 hrs by luciferase reporter gene assay; assay type: cell-based; conditions: Homo sapiens, HEK-293T
How it was run: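 HEK 293T cells transfected with a renilla luciferase reporter driven by three tandem CRE copies. Treated with increasing compound concentrations (50 nM to 50 μM) for 30 min, then forskolin (10 μM) for 6 h, then luciferase measured. Luciferase normalized to lysate protein concentration. IC50 by non-linear regression of dose-response curves.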

MDA-MB-468 = test: Cytotoxicity against human MDA-MB-468 cells assessed as growth inhibition after 72 hrs by MTT assay; assay type: functional; conditions: MDA-MB-468, 72 h; how it was run: as §1

IC50 [1]	SMILES	GI50 (MDA-MB-231)	GI50 (MDA-MB-468)
18.9 µM	NCCCOc1ccc2ccccc2c1C(=O)NCCOc1cc2ccccc2cc1C(=O)Nc1ccc(Cl)cc1O	4.31 µM	1.7 µM
17.2 µM	NCCCOc1cc(C(=O)NCCOc2cc3ccccc3cc2C(=O)Nc2ccc(Cl)cc2O)cc2ccccc12	2.68 µM	0.55 µM
19 µM	NCCCOc1cc(C(=O)NCCOc2cc3ccccc3cc2C(=O)Nc2ccc(Cl)cc2O)c2ccccc2c1	3.82 µM	1.65 µM
24 µM	NCCCOc1c(C(=O)NCCOc2cc3ccccc3cc2C(=O)Nc2ccc(Cl)cc2O)ccc2ccccc12	3.12 µM	1.93 µM
